Reference: ChEMBL document CHEMBL5634103 (Eur J Med Chem, 2023)

Legend:
[1] = target: T1, D(3) dopamine receptor (Homo sapiens, UniProt P35462); assay: Displacement of [125I]IABN from human D3 receptor expressed in HEK cells measured after 60 mins by gamma counting method; format: cell-based
[2] = target: T2, D(2) dopamine receptor (Homo sapiens, UniProt P14416); assay: Displacement of [125I]IABN from human D2L receptor expressed in HEK cells measured after 60 mins by gamma counting method; format: cell-based
[3] = species on record: Homo sapiens; assay: Selectivity ratio of Ki for displacement of [125I]IABN from human D2L receptor expressed in HEK cells to Ki for displacement of [125I]IABN from human D3R expressed in HEK cells; format: cell-based
In short: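 20 µM (+)-butaclamol defines nonspecific binding. Inhibitor over 5 log units, two points per decade, triplicates. Gamma counting. Single-site IC50 converted to Ki (Cheng–Prusoff), ≥3 experiments. Ratio is D2 Ki/D3 Ki.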

[4] = target: T1, D(3) dopamine receptor; assay: Binding affinity to human D3 receptor expressed in CHO-K1 cells assessed as inhibition of dopamine-induced beta-arrestin recruitment preincubated for 30 mins followed by dopamine addition and measured after 90 mins by pathhunter assay
[5] = target: T2, D(2) dopamine receptor; assay: Binding affinity to D2 receptor (unknown origin)

T1 sequence (P35462 whole entry): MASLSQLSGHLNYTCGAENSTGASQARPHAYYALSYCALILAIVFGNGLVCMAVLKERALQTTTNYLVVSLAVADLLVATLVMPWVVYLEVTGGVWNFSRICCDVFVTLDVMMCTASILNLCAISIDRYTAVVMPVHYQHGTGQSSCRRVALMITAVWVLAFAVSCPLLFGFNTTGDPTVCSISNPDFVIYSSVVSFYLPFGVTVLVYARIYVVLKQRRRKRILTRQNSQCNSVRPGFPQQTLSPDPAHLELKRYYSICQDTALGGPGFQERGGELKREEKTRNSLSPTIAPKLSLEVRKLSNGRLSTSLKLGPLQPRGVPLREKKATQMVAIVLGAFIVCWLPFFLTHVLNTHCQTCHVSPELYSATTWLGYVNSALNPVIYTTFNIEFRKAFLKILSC
T2 sequence (P14416 whole entry): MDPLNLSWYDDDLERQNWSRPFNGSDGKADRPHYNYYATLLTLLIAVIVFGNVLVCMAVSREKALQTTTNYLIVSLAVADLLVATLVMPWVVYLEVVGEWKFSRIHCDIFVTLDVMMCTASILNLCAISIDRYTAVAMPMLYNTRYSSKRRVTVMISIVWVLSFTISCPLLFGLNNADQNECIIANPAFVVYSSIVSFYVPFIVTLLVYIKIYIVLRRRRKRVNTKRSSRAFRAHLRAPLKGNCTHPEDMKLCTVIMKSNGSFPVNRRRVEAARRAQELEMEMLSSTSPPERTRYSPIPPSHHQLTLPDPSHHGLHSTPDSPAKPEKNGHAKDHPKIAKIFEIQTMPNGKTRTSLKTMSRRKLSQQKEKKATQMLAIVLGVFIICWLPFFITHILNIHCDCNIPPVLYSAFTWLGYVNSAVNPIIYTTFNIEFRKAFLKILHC

Ki [1] [nM] | Ki [2] [nM] | IC50 [4] [nM] | Ki [5] [nM] | SMILES | Ratio Ki [3]
7.7 | 28.8 | 169 |  | C=CCN1C[C@H](OC(=O)Nc2ccc(-c3ccsc3)cc2)C[C@H]1CNC(=O)c1cc(CCCF)cc(OC)c1OC | 3.7
4.7 | 9.5 |  |  | C=CCN1C[C@H](OCc2ccc(F)cc2)C[C@H]1CNC(=O)c1cc(CCCF)cc(OC)c1OC | 2
9.5 |  |  |  | C=CCN1C[C@H](OCc2ccccc2)C[C@H]1CNC(=O)c1cc(CCCF)cc(OC)c1OC | 
7.3 | 14.2 |  |  | C=CCN1C[C@H](OCCCO)C[C@H]1CNC(=O)c1cc(CCCF)cc(OC)c1OC | 1.9
4.3 | 16.2 | 62.7 |  | CCN1C[C@H](OC(=O)Nc2ccc(-c3ccsc3)cc2)C[C@H]1CNC(=O)c1cc(CCCF)cc(OC)c1OC | 3.8
23.7 | 32.1 |  |  | C=CCN1C[C@H](OCc2ccc(C(F)(F)F)cc2)C[C@H]1CNC(=O)c1cc(CCCF)cc(OC)c1OC | 1.4
 |  |  | 0.02 | C=CCN1CCC[C@H]1CNC(=O)c1cc(CCCF)cc(OC)c1OC [FALLYPRIDE] | 
8.4 | 12.6 |  |  | C=CCN1C[C@H](OC(=O)Nc2ccccc2C)C[C@H]1CNC(=O)c1cc(CCCF)cc(OC)c1OC | 1.5
8.4 | 18.6 | 1.3 |  | C=CCN1C[C@H](OCCCN)C[C@H]1CNC(=O)c1cc(CCCF)cc(OC)c1OC | 2.2
1.7 | 2.5 |  |  | C=CCN1C[C@H](OCc2cccnc2)C[C@H]1CNC(=O)c1cc(CCCF)cc(OC)c1OC | 1.5
12.8 | 30 |  |  | C=CCN1C[C@H](OC(=O)NCCc2ccccc2)C[C@H]1CNC(=O)c1cc(CCCF)cc(OC)c1OC | 2.3
6.1 | 7.7 |  |  | C=CCN1C[C@H](OC(=O)Nc2ccsc2)C[C@H]1CNC(=O)c1cc(CCCF)cc(OC)c1OC | 1.3
12.5 | 18.7 |  |  | C=CCN1C[C@H](OC(=O)Nc2cc(C)ccc2OC)C[C@H]1CNC(=O)c1cc(CCCF)cc(OC)c1OC | 1.5
4 | 7 |  |  | C=CCN1C[C@H](OCc2ccncc2)C[C@H]1CNC(=O)c1cc(CCCF)cc(OC)c1OC | 1.7
1.5 | 2.2 |  |  | C=CCN1C[C@H](OCCCCN)C[C@H]1CNC(=O)c1cc(CCCF)cc(OC)c1OC | 1.4
15 | 8.3 |  |  | C=CCN1C[C@H](OC(=O)Nc2ccoc2)C[C@H]1CNC(=O)c1cc(CCCF)cc(OC)c1OC | 0.6
6790 | > 41000 |  |  | C=CCN1C[C@H](OC(=O)Nc2ccc(-c3ccsc3)cc2)C[C@@H]1CNC(=O)c1cc(CCCF)cc(OC)c1OC | > 6
1950 | 2350 |  |  | C=CCN1C[C@H](OCCCN)C[C@@H]1CNC(=O)c1cc(CCCF)cc(OC)c1OC | 1.2
 | 189 |  |  | C=CCN1C[C@@H](OC(=O)Nc2ccc(-c3ccsc3)cc2)C[C@@H]1CNC(=O)c1cc(CCCF)cc(OC)c1OC | 6.7

The remaining lines, values behind:

SMILES | Ki [1] [nM] | Ki [2] [nM] | IC50 [4] [nM] | Ki [5] [nM] | Ratio Ki [3]
C=CCN1C[C@H](OCCO)C[C@H]1CNC(=O)c1cc(CCCF)cc(OC)c1OC | 2.4 | 8.4 |  |  | 3.5
C=CCN1C[C@H](OC(=O)Nc2cccc(N(C)C)c2)C[C@H]1CNC(=O)c1cc(CCCF)cc(OC)c1OC | 10.6 | 14 |  |  | 1.3
C=CCN1C[C@H](OCCN)C[C@H]1CNC(=O)c1cc(CCCF)cc(OC)c1OC | 9.5 | 107 | 11 |  | 11.3
C=CCN1C[C@H](OC(=O)Nc2ccccn2)C[C@H]1CNC(=O)c1cc(CCCF)cc(OC)c1OC | 4.1 | 10.1 |  |  | 2.4
C=CCN1C[C@H](OCCCNC(=O)c2ccc(-c3ccsc3)cc2)C[C@H]1CNC(=O)c1cc(CCCF)cc(OC)c1OC | 4.2 | 13.4 | 8.1 |  | 3.2
C=CCN1C[C@H](OC(=O)Nc2ccc(-c3ccccn3)cc2)C[C@H]1CNC(=O)c1cc(CCCF)cc(OC)c1OC | 15.8 | 22.4 | 79.2 |  | 1.4
C=CCN1CC[C@H](OCCCN)[C@H]1CNC(=O)c1cc(CCCF)cc(OC)c1OC | 6.2 | 21.4 |  |  | 3.5
C=CCO[C@@H]1C[C@@H](CNC(=O)c2cc(CCCF)cc(OC)c2OC)N(CC=C)C1 | 2.6 | 7.4 |  |  | 2.8
C=CCN1C[C@H](OC(=O)NCc2ccccc2)C[C@H]1CNC(=O)c1cc(CCCF)cc(OC)c1OC | 6.2 | 10.1 |  |  | 1.6
CCN1C[C@H](OCCCN)C[C@H]1CNC(=O)c1cc(CCCF)cc(OC)c1OC | 1.4 | 2.9 | 3.3 |  | 2.1
C=CCN1C[C@H](OC(=O)Nc2cccnc2)C[C@H]1CNC(=O)c1cc(CCCF)cc(OC)c1OC | 3.7 | 8.3 |  |  | 2.2
C=CCN1CC[C@H](OCc2ccccc2)[C@H]1CNC(=O)c1cc(CCCF)cc(OC)c1OC | 2.9 | 7.3 |  |  | 2.5
C=CCN1C[C@@H](OC(=O)Nc2ccc(-c3ccsc3)cc2)C[C@H]1CNC(=O)c1cc(CCCF)cc(OC)c1OC |  | 9690 |  |  | 16.5
C=CCN1C[C@H](OC(=O)Nc2ccccc2)C[C@H]1CNC(=O)c1cc(CCCF)cc(OC)c1OC | 14.6 | 29.2 |  |  | 2
